Laboratory results: ChEMBL document CHEMBL4513216, “Probing the Open Global Health Chemical Diversity Library for Multistage-Active Starting Points for Next-Generation Antimalarials” (ACS Infect Dis, 2020)

Test: Toxicity liver stage against HepG2, at 10uM
Type: cell-based
Parameters: test concentration 10 uM, cell line HepG2-A16-CD81EGFP
Conditions: human, HepG2-A16-CD81EGFP cells; read-out: INHIBITION
In short: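 Uninfected HepG2-A16-CD81EGFP cells, 3 × 10^3 per well, 1536-well, plated on prespotted compound at 10 μM final, parasite-free screening media added to match infected plates; puromycin 10 μM positive, DMSO 0.5% negative; run in parallel with 48 h PbLuc assay at 37 °C, 5% CO2; viability by CellTiter-Glo luminescence, normalized to controls.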

With `COc1cccc2c1ccn2CC(=O)N[C@@H](CCSC)C(=O)O` as the molecule, how does the cytotoxicity at 10 µM read?
The cytotoxicity at 10 µM was 3.2%.

With `O=C1Nc2ccccc2C1C1CCN(C(=O)C2CC2)CC1` (stereo not given) as the molecule, how does the cytotoxicity at 10 µM read?
The cytotoxicity at 10 µM was -1.24%.

Which cytotoxicity at 10 µM does the source give for `CCCn1cc(NC(=O)c2cccc(CN3CC=CC3)c2)nn1` here?
The cytotoxicity at 10 µM was -147%.

For `CCOc1cccc(CNC(=O)NCC(O)c2cccc(F)c2)c1` (stereo not given), which cytotoxicity at 10 µM is on record?
The cytotoxicity at 10 µM was -2.92%.

For `Cc1ccc(C(O)CNC(=O)NCc2c(C)cc(C)[nH]c2=O)cc1` (stereo not given), which cytotoxicity at 10 µM is on record?
The cytotoxicity at 10 µM was -3.9%.

With `Cc1cc(NC(=O)N2CCCC(O)C2)nn1-c1ccccc1Cl` (stereo not given) as the molecule, how does the cytotoxicity at 10 µM read?
Its cytotoxicity at 10 µM is 4.99%.

For `COc1cccc(CCC(=O)N2CCCC(n3cc(C)cn3)C2)c1` (stereo not given), which cytotoxicity at 10 µM is on record?
The cytotoxicity at 10 µM was 4.28%.

For `CCCN(C(=O)c1csnn1)C1CCCN(Cc2ccccc2)C1` (stereo not given), which cytotoxicity at 10 µM is on record?
The cytotoxicity at 10 µM was -4.38%.

With `Cc1occc1C(=O)N1CCC2(CCCN(Cc3cccs3)C2)C1` (stereo not given) as the molecule, how does the cytotoxicity at 10 µM read?
The cytotoxicity at 10 µM was 4.3%.

For `CCN(C(=O)Nc1cccnc1OC)C1CC1`, which cytotoxicity at 10 µM is on record?
The cytotoxicity at 10 µM was -9.11%.

For `O=C(NCC1CCCCO1)c1ccc(-c2ccco2)[nH]c1=O` (stereo not given), which cytotoxicity at 10 µM is on record?
Its cytotoxicity at 10 µM is -3.06%.

For `CN(CCO)Cc1nnc(C2CCN(CC3[C@H]4CNC[C@@H]34)CC2)n1C` (stereo not given in full), which cytotoxicity at 10 µM is on record?
The cytotoxicity at 10 µM was -0.517%.

With `NS(=O)(=O)CCN1CCN(c2cc(F)ccc2F)CC1` as the molecule, how does the cytotoxicity at 10 µM read?
The cytotoxicity at 10 µM was -14.4%.

For `Cc1nn2c(NCC(=O)NC3CC3)cc(-c3ccccc3)nc2c1C`, which cytotoxicity at 10 µM is on record?
Its cytotoxicity at 10 µM is -5.1%.

For `COCC(=O)N1CC[C@@H](N2CCOCC2)[C@@H]1Cc1cccnc1`, which cytotoxicity at 10 µM is on record?
Its cytotoxicity at 10 µM is -95.5%.

For `c1ccc(CN2CCC(c3nccnc3-n3ccnc3)CC2)cc1`, which cytotoxicity at 10 µM is on record?
The cytotoxicity at 10 µM was -19.6%.

Which cytotoxicity at 10 µM does the source give for `O=C(O)c1cc(-c2ccoc2)cc(S(=O)(=O)NC2CC2)c1` here?
The cytotoxicity at 10 µM was -2.18%.

With `O=C(CCN1CCCC1c1cccs1)N1CCc2sccc2C1` (stereo not given) as the molecule, how does the cytotoxicity at 10 µM read?
Its cytotoxicity at 10 µM is -0.636%.

Which cytotoxicity at 10 µM does the source give for `CCCN(CCC)S(=O)(=O)NCCc1cc(C)ccc1OC` here?
The cytotoxicity at 10 µM was 7.75%.

For `CCOc1c(F)cccc1C(=O)N(c1cccnc1)C(C)C`, which cytotoxicity at 10 µM is on record?
The cytotoxicity at 10 µM was 1.52%.

Which cytotoxicity at 10 µM does the source give for `CC(C)C(Sc1cccs1)C(=O)NCc1cccnc1` (stereo not given) here?
The cytotoxicity at 10 µM was -5.15%.

Which cytotoxicity at 10 µM does the source give for `COc1ccc(CNC(Cn2cncn2)c2ccccc2)cc1O` (stereo not given) here?
The cytotoxicity at 10 µM was -6.74%.

For `Cc1ccncc1C(=O)N1C[C@H]2CN(CC3CCC3)C[C@@]2(C(=O)O)C1`, which cytotoxicity at 10 µM is on record?
The cytotoxicity at 10 µM was -5.73%.

Which cytotoxicity at 10 µM does the source give for `CSc1ccc(-c2nc(CN3CCCC(CNC(C)=O)C3)c(C)o2)cc1` (stereo not given) here?
Its cytotoxicity at 10 µM is 2.32%.

With `COCCNC(=O)c1cc(C(C)C)nc(N2CCCCC2)n1` as the molecule, how does the cytotoxicity at 10 µM read?
Its cytotoxicity at 10 µM is 9.04%.

Which cytotoxicity at 10 µM does the source give for `CC(C)Oc1ccc2c(NC(=O)CNC(N)=O)nn(CC(F)(F)F)c2c1` here?
Its cytotoxicity at 10 µM is -5.89%.

With `Cc1cc(C)nc(Nc2cc(C)nc(C3CCN(C(=O)CO)C3)n2)n1` (stereo not given) as the molecule, how does the cytotoxicity at 10 µM read?
The cytotoxicity at 10 µM was 5.34%.

Which cytotoxicity at 10 µM does the source give for `COCc1cc(NCCCSc2nnc(C)s2)ncn1` here?
Its cytotoxicity at 10 µM is 11.6%.

With `CN(CC(C)(CO)CO)C(=O)Nc1cc(Cl)cc(Cl)c1` as the molecule, how does the cytotoxicity at 10 µM read?
The cytotoxicity at 10 µM was 0.0988%.

Which cytotoxicity at 10 µM does the source give for `Cn1cc(-c2noc(C3(C)CCOCC3)n2)cn1` here?
The cytotoxicity at 10 µM was -5.65%.

For `CCc1nc(C2CCCN(C(=O)c3ccccc3O)C2)no1` (stereo not given), which cytotoxicity at 10 µM is on record?
The cytotoxicity at 10 µM was -7.39%.

Which cytotoxicity at 10 µM does the source give for `CCc1ccc(S(=O)(=O)NCCOc2ccc3nnc(C)n3n2)s1` here?
The cytotoxicity at 10 µM was -6.98%.

For `Fc1cccc(N2CCCC3(CN(Cc4nccs4)CCO3)C2)c1` (stereo not given), which cytotoxicity at 10 µM is on record?
Its cytotoxicity at 10 µM is -58.2%.

With `CN(C)[C@@H]1CN(C(=O)COc2cccc(F)c2)C[C@H]1O` as the molecule, how does the cytotoxicity at 10 µM read?
The cytotoxicity at 10 µM was -10.4%.

With `CCc1nc(CN(CC(N)=O)C(C)C)cs1` as the molecule, how does the cytotoxicity at 10 µM read?
The cytotoxicity at 10 µM was -8.62%.

Which cytotoxicity at 10 µM does the source give for `O=C(c1cccs1)N1CCc2ncnc(C3CCOC3)c2CC1` (stereo not given) here?
Its cytotoxicity at 10 µM is -85.4%.

For `CC(=O)Nc1ccc(CNC(C)c2c(C)nn(C)c2C)cc1` (stereo not given), which cytotoxicity at 10 µM is on record?
The cytotoxicity at 10 µM was 13%.

Which cytotoxicity at 10 µM does the source give for `COc1cnc(N2CC(N3CCOCC3)C2)nc1-c1ccnn1C` here?
Its cytotoxicity at 10 µM is 6.24%.

With `Cc1ccc(O)c(CNc2cccc(CN3CCSCC3)c2)n1` as the molecule, how does the cytotoxicity at 10 µM read?
The cytotoxicity at 10 µM was -7.94%.

With `CCc1nn(-c2cc(Oc3cccc(C)c3)nc(C)n2)c(N)c1C#N` as the molecule, how does the cytotoxicity at 10 µM read?
The cytotoxicity at 10 µM was -9.8%.

Which cytotoxicity at 10 µM does the source give for `CN1CCC(c2nccnc2Nc2cnccn2)CC1` here?
Its cytotoxicity at 10 µM is -4.27%.

Which cytotoxicity at 10 µM does the source give for `CCN(CC(=O)NC)S(=O)(=O)N1CCCCC1` here?
Its cytotoxicity at 10 µM is 1.29%.

With `CN(C)c1cc(CNC(=O)c2cccnc2O)ccn1` as the molecule, how does the cytotoxicity at 10 µM read?
The cytotoxicity at 10 µM was -5.26%.

With `COc1cccc(-n2nnc(C(=O)N3CCC(C(N)=O)CC3)c2C)c1` as the molecule, how does the cytotoxicity at 10 µM read?
The cytotoxicity at 10 µM was -6.66%.

For `c1ccc(C[C@H]2CN(C3CCOCC3)CC[C@H]2OCC2CC2)cc1`, which cytotoxicity at 10 µM is on record?
The cytotoxicity at 10 µM was 0.994%.

With `N[C@H]1CN(C(=O)c2ccc3[nH]c(CO)nc3c2)C[C@@H]1c1ccccc1` as the molecule, how does the cytotoxicity at 10 µM read?
The cytotoxicity at 10 µM was -1.82%.

With `CC(C)c1nc(CN(C)C2CCN(CCS(C)(=O)=O)C2)no1` (stereo not given) as the molecule, how does the cytotoxicity at 10 µM read?
Its cytotoxicity at 10 µM is -13.4%.

Which cytotoxicity at 10 µM does the source give for `Cc1oc(-c2nc(C#N)c(NC3CC3)o2)cc1S(=O)(=O)N1CCCC1` here?
The cytotoxicity at 10 µM was -9.95%.

Which cytotoxicity at 10 µM does the source give for `c1ccc(C2CCCN(Cc3cc4n(n3)CCNC4)CC2)cc1` (stereo not given) here?
The cytotoxicity at 10 µM was 1.9%.

Which cytotoxicity at 10 µM does the source give for `CCc1nnsc1C(=O)N1CCCN(Cc2cnn(CC)c2)CC1` here?
Its cytotoxicity at 10 µM is -1.76%.

With `O=C(NC1CCN(C(=O)C2CCCCC2)C1)c1ccncc1Cl` (stereo not given) as the molecule, how does the cytotoxicity at 10 µM read?
The cytotoxicity at 10 µM was 10.4%.

With `Cn1c(CN2CCOC(CCc3ccncn3)C2)nc2ccccc21` (stereo not given) as the molecule, how does the cytotoxicity at 10 µM read?
Its cytotoxicity at 10 µM is -4.42%.

With `N#Cc1ccc(C(=O)N2CCCSCC2CN2CCCC2)cc1` (stereo not given) as the molecule, how does the cytotoxicity at 10 µM read?
The cytotoxicity at 10 µM was 10.1%.

Which cytotoxicity at 10 µM does the source give for `Cc1cc(N(C)C)nc(C2(C)CCCNC2)n1` (stereo not given) here?
Its cytotoxicity at 10 µM is 1.03%.

For `O=C(NC1CC(F)(F)C1)[C@]12COC[C@H]1CN(Cc1cccnc1)C2`, which cytotoxicity at 10 µM is on record?
Its cytotoxicity at 10 µM is -109%.
